One may read the GI50 as the concentration giving 50% growth inhibition. Read a high GI50 as less potent growth inhibition. The term TGI denotes the concentration at which net growth stops. Low values mean greater sensitivity of the cells, high ones lower sensitivity of the cells.

In ChEMBL document CHEMBL3124806, “Imidazopyridine-fused [1,3]-diazepinones: synthesis and antiproliferative activity” (Eur J Med Chem, 2014) one finds GI50, TGI and CC50 data, which are given here for one molecule.

One test deals with OVCAR-8. Nature of the test: Cytotoxicity against human OVCAR8 cells after 48 hrs by SRB assay. Conditions: OVCAR-8, 48 h. It is filed as functional. Put shortly: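 NCI-60 five-dose screen: cells exposed continuously for 48 h across 100 to 0.01 µM. Growth or viability estimated by sulforhodamine B protein staining, read spectrophotometrically against untreated controls; IC50 taken from the dose-response.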
(In general: The SRB assay estimates cell density from bound dye.)

A short description of test [1]: Cytotoxicity against human Hs578T cells after 48 hrs by SRB assay. It is filed as functional. As to conditions: Hs-578T. The method in brief:
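NCI-60 five-dose testing, 100 to 0.01 µM, under a 48 h continuous-exposure protocol. Growth estimated by SRB protein assay, read spectrophotometrically against untreated controls; IC50 derived from the dose-response.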

Where [2] appears, read: read-out: LC50 (the source's name).

With `C[C@@H]1NC(c2ccc(Br)cc2)=Nc2nc3ccccn3c2C1=O`, the 50% growth inhibitory concentration (GI50) amounted to 17 µM in the test on OVCAR-8 and 2.81 µM in test [1]. Besides, the TGI is above 100 µM in the test on OVCAR-8 and 52 µM in test [1]. For the same molecule, the CC50 (in the test with OVCAR-8 (setting [2]); in test [1] (setting [2])) was above 100 µM throughout.
